Assay outcomes as filed in PubChem BioAssay.
EWS-Fli inh: inhibitors of EWS/Fli oncoprotein transcriptional activity | AID 651661 | actives 0.67% (n = 350,000) | A673 NR0B1-luciferase reporter, viability-normalised | inhibition, % at 12.6 µM;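 active means mean inhibition of at least 50% after viability correction, with every replicate also passing that limit; inconclusive means mean reaches 50% but only one of two replicates passes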;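 further: firefly luciferase signal divided by Alamar Blue viability fluorescence both relative to DMSO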
LGR2 antag: blocks bursicon-induced cAMP signaling via Drosophila LGR2; inhibition, % at 9.99 µM; HEK293 LGR2, CRE-luciferase, bursicon-stimulated, 4 h; actives 0.35% (n = 380,000);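 active means drop in luminescence signal, shown as inhibition above about 50% in the replicate tests, limit read from the data, passing the limit was not always enough; inconclusive means probably only some replicates passing the limit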;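 further: agonist challenge used bursicon conditioned medium at about half maximal strength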
E-sel inducer: E-selectin induction on HUVECs | HUVEC E-selectin immunofluorescence imaging; normalized: neutral wells 0, TNF-alpha wells 100 | P16581 | actives 0.37% (n = 260,000) | AID 686992 | activation, % at 7.58 µM;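 active means mean E-selectin-positive cell signal at least 10% of the positive control, reached in at least 60% of replicates, without over 20% cell loss; inconclusive means no rule given, readout overlaps actives, possibly toxicity-flagged; inactive means the rest, including those meeting only one limit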
Target sequence (P16581 whole entry, looked up): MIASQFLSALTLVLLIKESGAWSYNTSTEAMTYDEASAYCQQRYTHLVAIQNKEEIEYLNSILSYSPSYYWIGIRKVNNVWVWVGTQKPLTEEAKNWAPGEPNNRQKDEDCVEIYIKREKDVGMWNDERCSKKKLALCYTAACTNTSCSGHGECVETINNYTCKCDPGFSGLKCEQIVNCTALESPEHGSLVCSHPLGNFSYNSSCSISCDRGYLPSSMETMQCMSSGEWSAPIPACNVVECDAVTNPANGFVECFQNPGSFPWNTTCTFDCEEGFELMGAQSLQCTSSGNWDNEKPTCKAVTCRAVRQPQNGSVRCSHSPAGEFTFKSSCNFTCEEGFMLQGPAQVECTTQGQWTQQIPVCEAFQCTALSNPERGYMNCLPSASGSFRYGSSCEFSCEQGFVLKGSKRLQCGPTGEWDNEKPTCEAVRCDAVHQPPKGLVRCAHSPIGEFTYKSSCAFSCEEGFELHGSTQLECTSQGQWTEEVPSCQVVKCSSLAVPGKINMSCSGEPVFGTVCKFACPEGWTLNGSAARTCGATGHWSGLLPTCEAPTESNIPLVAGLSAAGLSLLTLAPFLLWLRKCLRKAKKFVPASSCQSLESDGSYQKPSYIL
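System: HUVEC / Compound: single concentration / Signal: immunofluorescence imaging / Read-out: percent E-selectin-positive cells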
rRNA inh HTS: inhibits bacterial ribosomal RNA function over humanized ribosomes | E. coli WT GFP vs humanized-ribosome RFP mutants, fluorescence, 24 h; stronger effect = lower value; DMSO median 0, no signal -100 | GFP signal change (wild-type ribosome), % (test concentration not listed) | actives 1.6% (n = 350,000);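 active means significant combined selectivity score with lowered wild-type GFP, culture density cut under 30%, mutant RFP and density less affected; inactive means any of these conditions unmet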
* marks the source's active call; other numbers are inactive results; ? = inconclusive; . = no result given; ! = a repeat was not active. Compounds with a hit are over-represented: about 2.4% of the library has one in this group of screens.

SMILES	EWS-Fli inh	LGR2 antag	E-sel inducer	rRNA inh HTS
CCOC(=O)C1CCCN(C(=O)c2ccc3nc(-c4cccc(OC)c4)oc3c2)C1 (stereo unspecified)	.	-57	.	-35*
CC(=O)c1cccc(NC(=O)COC(=O)c2n[nH]c3ccccc23)c1	-10	-27	.	-23*
CCc1cccc2c1Sc1ccccc1CC2N1CCNCC1 (stereo unspecified)	15	.	.	-52*
C[C@@H]1CN([C@H](C)CO)C(=O)c2cc(NS(=O)(=O)c3ccc(F)cc3)ccc2O[C@@H]1CN(C)Cc1ccc(C(F)(F)F)cc1	68*	12	0	-5
COc1cccc(OC)c1OCC(=O)Nc1ccc(S(=O)(=O)N2CCCC2)cc1	-3	8	.	-34*
CCC1(C)Cc2ccccc2-c2nc(NCCCO)[nH]c(=O)c21 (stereo unspecified)	-2	8	7	-28*
C=C(C)n1c(=O)n(Cc2ccc(C)cc2)c2ccccc21	-6	-8	.	-15
COc1cc(C2c3[nH]c4ccccc4c3CC3COC(=O)N32)cc(OC)c1O (stereo unspecified)	64*	-3	1	-5
O=C(NC1CCC1)[C@@H]1[C@@H](CO)[C@@H]2Cn3c(ccc(-c4ccccc4)c3=O)[C@@H]2N1Cc1ccccn1	3	-6	-2	0
CCCC(=NCCc1c(C)[nH]c2ccccc12)C1=C(O)CC(c2ccccc2)CC1=O (stereo unspecified)	.	-23	.	.
Cc1ccc(NC(=O)CCN2CCN(CCO)CC2)cc1	7	2	.	13
O=C(C#Cc1ccccc1)c1ccccc1	70*	33	0	-61
O=C(NNc1ccc([N+](=O)[O-])cc1)Nc1ccccc1	-2	-10	.	9
C[C@H]1CN([C@@H](C)CO)C(=O)c2cc(NS(=O)(=O)c3cn(C)cn3)ccc2O[C@@H]1CN(C)C(=O)Nc1ccccc1	-1	-12	0	1
C[C@H](CO)N1C[C@H](C)[C@@H](CN(C)CC2CCCCC2)Oc2c(NC(=O)Nc3ccc(F)cc3)cccc2C1=O	.	17	1	-11
Cc1ccnc(NC(=O)c2ccc(OCC3CCCO3)cc2)c1 (stereo unspecified)	70*	0	.	-2
Cc1ccc(NC(=O)c2ccc(Cl)c(NC(=O)c3cccs3)c2)cc1	.	-39	.	-37*
CCCCCCNC(=O)O[C@H]1Cn2c(=O)ccc(=O)n2[C@@H]2CN(S(=O)(=O)c3ccc(C)cc3)C[C@]12O	71*	38	0	-26*
CC(C)NC(=O)Nc1ccc2c(c1)CC(=O)N(C)C[C@@H](C)[C@@H](CN(C)C)O2	.	.	.	1
NC(=O)c1c(N)[nH]c(C(=O)c2ccccc2)c1-c1ccc(Cl)cc1Cl	-9	-22	0	-16
CCc1ccc([C@@H]2CC=C(C(=O)O)CN2S(=O)(=O)c2ccc(C)cc2)cc1	-4	-1	.	-23*
COc1cccc(-c2ccc(C3[C@@H]4CN(C(=O)C5CC5)C[C@H]3N4)cc2)c1 (stereo partly specified)	-13	62*!	1	-1
CC(C)NC(=O)N1CC2(C1)[C@H](c1ccccc1)[C@@H](CO)N2C(=O)C1CC1	1	3	0	0
CCCNC(=O)N1CC2(C1)CN(C(C)=O)[C@H](CO)c1[nH]c3cc(OC)ccc3c12	-3	-21	0	5
COc1ccc(NC(=O)Nc2cccc3c2O[C@H](CN(C)C(=O)NC2CCCCC2)[C@H](C)CN([C@H](C)CO)C3=O)cc1	-7	4	32*	-2
SMILES	EWS-Fli inh	LGR2 antag	E-sel inducer	rRNA inh HTS
CCCCCc1ccc(-c2ccc(OC)cc2)nc1	-75	-100	.	-24*
CCOC(=O)CN(C(=O)CSc1nnc(COc2ccc(OC)cc2)n1CC)c1ccccc1	4	-13	6	-27*
O=C(N/N=C/c1ccc(C(F)(F)F)cc1)c1ccc(O)cc1	-44	-84	20	-24
Cc1cccc(N=C2NC(=O)/C(=C/c3cccs3)S2)c1	-27	.	2	11
O=C(C[C@@H]1C=C[C@@H](NC(=O)CCN2CCCCC2)[C@H](CO)O1)Nc1ccccc1	15	-14	0	2
O=C(CN1C(=O)C(=O)c2ccccc21)OCN1C(=O)c2ccccc2C1=O	11	.	.	1
Cc1cc(C(=O)COC(=O)c2nccnc2N)c(C)n1C	-33	35	.	15
c1ccc(-c2nc(-c3ccccn3)no2)cc1	.	87*	.	.
O=C(c1cccnc1)N1CCCCN2[C@H](C1)[C@H](c1ccc(C#Cc3ccccn3)cc1)[C@@H]2CO	-12	2	0	-1
CCOC(=O)CSc1n[nH]c(=S)s1	3	10	0	0
CC(=O)O[C@H]1C(=O)[C@@]2(C)[C@H]([C@H](OC(=O)c3ccccc3)[C@]3(O)C[C@H](OC(=O)[C@H](O)[C@@H](NC(=O)c4ccccc4)c4ccccc4)C(C)=C1C3(C)C)[C@]1(OC(C)=O)CO[C@@H]1C[C@@H]2O	65*	10	2	-1
CN(C)S(=O)(=O)Nc1cc(Cl)cc(Cl)c1	5	-16	.	-37*
Cc1noc(C)c1S(=O)(=O)Nc1ccc2c(c1)C(=O)N([C@@H](C)CO)C[C@H](C)[C@H](CN(C)C(=O)NC(C)C)OCCCC[C@H](C)O2	-16	9	.	5
C[C@H](CO)N1C[C@H](C)[C@H](CN(C)Cc2ccc(Oc3ccccc3)cc2)Oc2c(NC(=O)C3CCOCC3)cccc2C1=O	4	0	168*	3
CC=Cc1ccc2n(c1=O)C[C@@H]1[C@@H](CO)[C@H](C(=O)NC3CCC3)N(C(=O)C3CC3)[C@H]21 (mixture of isomers)	3	13	0	3
S=C(c1cn(Cc2ccccc2)c2ccccc12)N1CCOCC1	4	19	2	-29*
CCCOc1ccc(C(=O)Nc2ccc(S(=O)(=O)Nc3onc(C)c3C)cc2)cc1	5	17	.	-30
COc1ccc2nc(C(F)(F)Cl)c(C#N)c(N)c2c1	-3	2	.	-40*
CCN1CCN(Cc2ccc(NC(=O)c3cc(NC(=O)c4cc(-c5ccc(OC)cc5)n[nH]4)cc(OC)c3)cc2C(F)(F)F)CC1	51*	2	.	-36
COc1ccccc1N(CN1C(=O)c2ccccc2C1=O)C(=O)c1cccc(C)c1	-8	13	-3	-30*
Cc1ccc2cc(CN(Cc3cccs3)Cc3nnnn3CC3CCCO3)c(=O)[nH]c2c1 (stereo unspecified)	-2	-4	.	-29*
COc1ccc(C(=O)NC(=S)Nc2ccc(CN3CCOCC3)cc2)cc1Br	.	10	.	-22*
O=C(N/N=C/C=C/c1ccccc1[N+](=O)[O-])c1cc(-c2ccccc2)n[nH]1	7	-16	.	-34*
O=C(Nc1ccccc1)c1ccc(-c2ccc([N+](=O)[O-])cc2)o1	-97	-20	.	-11
CCCCOc1ccc(C(=O)Nc2ccc(S(=O)(=O)Nc3onc(C)c3C)cc2)cc1	-4	-1	0	-24*
COc1ccc(NC(=O)c2cc(-c3cccc(OC)c3)on2)cc1	-8	1	0	12
COc1ccc(C(=O)Nc2ccc(S(=O)(=O)Nc3nccc(C)n3)cc2)cc1	2	0	.	11
